Data: ChEMBL document CHEMBL4610111, “Phenolic Compounds from Morus nigra Regulate Viability and Apoptosis of Pancreatic β-Cells Possibly via SERCA Activity” (ACS Med Chem Lett, 2020)
Calls of active or inactive are those of the source. The rule behind the calls is not given here.

Tests used:
[1] = target: Sarcoplasmic/endoplasmic reticulum calcium ATPase 1 (Oryctolagus cuniculus, UniProt P04191); assay: Inhibition of SERCA1 in NewZealand rabbit skeletal muscle SR vesicles using ATP as substrate incubated for 2 mins followed by Ca2+ addition by NADH coupled enzyme assay
Summary of the method: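 SR vesicles (1 mg prot./ml) incubated with compound (10–70 μM) for 2 min at 37 °C, pH 7.2. Ca2+-ATPase rate measured by NADH-coupled enzyme assay as absorbance at 340 nm, 37 °C. Compared with untreated control; mean ± SD from at least three independent experiments.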

[2] = target: Sarcoplasmic/endoplasmic reticulum calcium ATPase 1 (Rattus norvegicus) (UniProt Q64578); assay: Inhibition of SERCA1 in rat INS-1E cells assessed as insulin release preincubated for 24 hrs followed by incubation in glucose-free buffer and measured after 30 mins by RIA; format: cell-based
Summary of the method: (§1)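 INS-1E cells preincubated 24 h with compound, then washed and incubated 30 min at 37 °C in glucose-free KRBH. A further 30 min at 37 °C followed in KRBH containing 16.7 mM glucose. Insulin in collected supernatants determined by RIA with rat insulin standard.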

[3] = target: Sarcoplasmic/endoplasmic reticulum calcium ATPase 1 (Rattus norvegicus) (UniProt Q64578); assay: Inhibition of SERCA1 in rat INS-1E cells assessed as induction of apoptosis by measuring decrease in living cells at IC50 for cell viability incubated for 24 hrs by Annexin V-FITC/propidium iodide staining based flow cytometry
Summary of the method: (§2)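 INS-1E cells incubated 24 h with compound, then stained with Annexin V-FITC/propidium iodide. Living, early apoptotic and late apoptotic fractions scored by flow cytometry and compared with untreated cells.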

[4] = target: Sarcoplasmic/endoplasmic reticulum calcium ATPase 1 (Rattus norvegicus) (UniProt Q64578); assay: Inhibition of SERCA1 in glucose-stimulated rat INS-1E cells assessed as decline in insulin release preincubated for 24 hrs followed by glucose addition and measured after 30 mins by RIA; summary of the method: as §1
[5] = target: Sarcoplasmic/endoplasmic reticulum calcium ATPase 1 (Oryctolagus cuniculus) (UniProt P04191); assay: Binding affinity to transmembrane region of SERCA1A ATP binding site in NewZealand rabbit SR vesicles assessed as conformational changes by measuring intrinsic Trp fluorescence at IC50 incubated for 30 mins by spectrofluorometric analysis
Summary of the method: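 SR vesicles (1 mg protein/mL) incubated 30 min with compound, at 37 °C per methods or room temperature per legend. Trp fluorescence excited at 295 nm, with emission maxima at 336 and 358 nm. Conformational change expressed as the I358/I336 ratio versus untreated control.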

[6] = target: Sarcoplasmic/endoplasmic reticulum calcium ATPase 1 (Rattus norvegicus) (UniProt Q64578); assay: Inhibition of SERCA1 in rat INS-1E cells assessed as induction of apoptosis by measuring increase in early apoptotic cells at IC50 for cell viability incubated for 24 hrs by Annexin V-FITC/propidium iodide staining based flow cytometry; summary of the method: as §2
[7] = target: Sarcoplasmic/endoplasmic reticulum calcium ATPase 1 (Rattus norvegicus) (UniProt Q64578); assay: Inhibition of SERCA1 in rat INS-1E cells assessed as induction of apoptosis by measuring increase in late apoptotic cells at IC50 for cell viability incubated for 24 hrs by Annexin V-FITC/propidium iodide staining based flow cytometry; summary of the method: as §2
[8] = target: Sarcoplasmic/endoplasmic reticulum calcium ATPase 1 (Oryctolagus cuniculus) (UniProt P04191); assay: Binding affinity to cytosolic region of SERCA1 ATP binding site in NewZealand rabbit SR vesicles assessed as conformational changes by measuring decrease in fluorescence intensity at IC50 incubated for 1 hr by FITC probe labeling based analysis
Summary of the method: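 FITC labelling of SR vesicles (protein 12.5 mg/mL) after 1 h preincubation with compound, used as a probe of the cytosolic region of SERCA1. Figure legend states 30 min incubation at 20 mg/mL SR protein. Read-out is the decrease in FITC fluorescence versus untreated control. Mean ± SD from at least three independent experiments, each sample measured 2–3 times.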

[9] = system: INS-1E; assay: Induction of SERCA2b expression in rat INS-1E cells at IC50 for cell viability incubated for 24 hrs by Western blot analysis; format: functional, cell-based
Summary of the method: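 INS-1E cells grown in RPMI 1640 (11 mM glucose) were exposed to compound for 24 h, then lysed in ice-cold lysis buffer, homogenized through a needle and centrifuged. Lysates (15 μg/lane) separated by SDS-PAGE and immunoblotted for SERCA2. Signal normalized to β-actin and given as %, average of 3–6 experiments.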

Sarcoplasmic/endoplasmic reticulum calcium ATPase 1 (Rattus norvegicus), sequence (Q64578 whole entry): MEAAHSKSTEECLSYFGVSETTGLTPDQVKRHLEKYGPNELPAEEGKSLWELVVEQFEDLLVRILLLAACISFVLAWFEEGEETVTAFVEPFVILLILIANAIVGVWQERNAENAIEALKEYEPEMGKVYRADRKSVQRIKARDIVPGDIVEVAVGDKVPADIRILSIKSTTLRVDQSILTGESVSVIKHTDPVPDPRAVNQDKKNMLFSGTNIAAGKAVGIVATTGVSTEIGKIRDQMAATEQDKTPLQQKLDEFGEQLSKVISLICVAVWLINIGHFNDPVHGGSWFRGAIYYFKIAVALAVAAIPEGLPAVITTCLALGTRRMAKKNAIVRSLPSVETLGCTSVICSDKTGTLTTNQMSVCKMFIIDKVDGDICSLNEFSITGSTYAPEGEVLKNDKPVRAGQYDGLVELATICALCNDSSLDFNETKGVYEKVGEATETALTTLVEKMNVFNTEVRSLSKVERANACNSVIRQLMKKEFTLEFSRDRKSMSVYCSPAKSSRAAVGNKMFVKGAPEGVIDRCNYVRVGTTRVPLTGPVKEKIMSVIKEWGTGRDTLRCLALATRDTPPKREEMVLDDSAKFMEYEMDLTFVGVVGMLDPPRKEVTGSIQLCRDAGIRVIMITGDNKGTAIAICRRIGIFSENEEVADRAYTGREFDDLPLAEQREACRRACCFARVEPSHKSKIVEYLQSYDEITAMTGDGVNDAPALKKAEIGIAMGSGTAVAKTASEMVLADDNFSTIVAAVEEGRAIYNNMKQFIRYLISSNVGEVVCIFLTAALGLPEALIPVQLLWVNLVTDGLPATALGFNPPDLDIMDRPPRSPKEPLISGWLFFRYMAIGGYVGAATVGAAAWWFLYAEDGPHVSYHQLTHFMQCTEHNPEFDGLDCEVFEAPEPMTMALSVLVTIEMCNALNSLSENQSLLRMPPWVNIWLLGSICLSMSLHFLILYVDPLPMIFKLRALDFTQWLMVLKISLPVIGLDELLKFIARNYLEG
Sarcoplasmic/endoplasmic reticulum calcium ATPase 1 (Oryctolagus cuniculus), sequence (P04191 whole entry): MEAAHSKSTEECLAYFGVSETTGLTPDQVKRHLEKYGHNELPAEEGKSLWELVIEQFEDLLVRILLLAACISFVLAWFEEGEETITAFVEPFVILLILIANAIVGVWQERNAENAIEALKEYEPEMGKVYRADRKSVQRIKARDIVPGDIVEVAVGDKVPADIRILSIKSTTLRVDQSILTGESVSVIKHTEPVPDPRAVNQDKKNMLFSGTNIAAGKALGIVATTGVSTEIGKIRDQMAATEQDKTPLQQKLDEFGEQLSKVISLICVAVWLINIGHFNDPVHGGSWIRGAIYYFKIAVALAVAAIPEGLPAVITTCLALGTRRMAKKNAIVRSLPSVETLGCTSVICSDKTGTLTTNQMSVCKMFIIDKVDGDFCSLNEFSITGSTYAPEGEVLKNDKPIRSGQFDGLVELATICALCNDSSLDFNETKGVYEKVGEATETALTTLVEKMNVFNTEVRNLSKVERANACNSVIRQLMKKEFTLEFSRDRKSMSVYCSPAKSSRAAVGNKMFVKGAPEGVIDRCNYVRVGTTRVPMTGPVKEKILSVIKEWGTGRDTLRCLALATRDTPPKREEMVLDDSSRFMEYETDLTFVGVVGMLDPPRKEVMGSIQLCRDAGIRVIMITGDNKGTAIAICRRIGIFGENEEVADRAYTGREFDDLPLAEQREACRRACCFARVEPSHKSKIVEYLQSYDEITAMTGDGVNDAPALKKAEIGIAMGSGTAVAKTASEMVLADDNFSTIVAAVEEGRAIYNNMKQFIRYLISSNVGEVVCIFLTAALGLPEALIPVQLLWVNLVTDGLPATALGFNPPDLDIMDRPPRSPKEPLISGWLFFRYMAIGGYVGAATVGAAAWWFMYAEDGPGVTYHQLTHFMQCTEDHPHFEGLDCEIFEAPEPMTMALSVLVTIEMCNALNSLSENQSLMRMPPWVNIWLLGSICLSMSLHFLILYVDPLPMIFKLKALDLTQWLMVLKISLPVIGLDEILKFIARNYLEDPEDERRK
Sarcoplasmic/endoplasmic reticulum calcium ATPase 1, sequence (P04191 whole entry): as above

Row | Compound | IC50 ([1]; read-out: IC50) | inhibition [2] | inhibition [3] | inhibition [4] | Activity [5] | inhibition [6] | inhibition [7] | Activity [8] | Activity [9] | IC50 ([1]; sr)
1 | CC(C)=CCC/C(C)=C/Cc1cc([C@@H]2CC(=O)c3c(O)cc(O)cc3O2)c(O)cc1O | 29.4 µM | inactive | Active | Active | Active | Active | Active | Active | – | –
2 | Cc1cc2c3c(c1)-c1c(O)cc(-c4cc5ccc(O)cc5o4)cc1O[C@@]3(c1ccc(O)cc1O)Oc1cc(O)ccc1-2 | 24.6 µM | inactive | Active | Active | inactive | Active | inactive | inactive | Active | –
3 | CC1=C[C@@H]2c3c(O)cc(-c4cc5ccc(O)cc5o4)cc3O[C@@]3(c4ccc(O)cc4O)Oc4cc(O)ccc4[C@@H](C1)[C@H]23 | 18.9 µM | inactive | Active | Active | inactive | Active | inactive | inactive | Active | –
4 | COc1cc(O)c([C@@H]2CC(=O)c3c(O)cc(O)cc3O2)cc1C/C=C(\C)CCC=C(C)C | 35.6 µM | inactive | Active | Active | Active | Active | Active | Active | – | –
5 | CC(C)=CCc1c(-c2ccc(O)cc2O)oc2c3c(cc(O)c2c1=O)OC(C)(C)C=C3 [MORUSIN] | 43.6 µM | inactive | Active | Active | Active | inactive | Active | Active | – | –
6 | CC(C)(O)C1Cc2cc3cc(-c4cc(O)cc(O)c4)oc3cc2O1 (stereo not drawn) [MORACIN O] | – | inactive | Active | Active | Active | Active | inactive | Active | – | Not Active
7 | CC1(C)Oc2cc3oc(-c4cc(O)cc(O)c4)cc3cc2CC1O (stereo not drawn) [(+/-)-MORACIN P] | – | inactive | Active | Active | Active | Active | inactive | Active | – | Not Active
